Legend:
Format in all cases: cell-based, porcine
LLC-PK1 cells [1] = assay: JC-10 mitochondrial transmembrane potential assay; settings: for effect of cisplatin on ΔΨm: CDDP 20 μM alone
LLC-PK1 cells [2] = assay: MitoSOX Red mitochondrial superoxide detection assay; settings: CDDP 20 μM alone, 24 h
Procedure, shortened: (§1)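 LLC-PK1 cells (M199, 10% FBS, 1% PS; 37 °C, 5% CO2) were seeded at 1×10^4 cells/well overnight. Probe loading was 5 μM CM-H2DCFDA for 30 min (general ROS) or 2.5 μM MitoSOX Red for 10 min (mitochondrial superoxide), then 3 PBS washes. […] After PBS washes, fluorescence was read in PBS at Ex/Em 485/535 nm (DCF) or 510/580 nm (MitoSOX). Three independent experiments.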

LLC-PK1 cells [3] = assay: CM-H2DCFDA general reactive oxygen species quantitation assay; settings: CDDP 20 μM alone, 24 h
Procedure, shortened: as §1

caspase-9 = assay: Caspase-9 activity assay; settings: CDDP 20 μM alone, 24 h
Procedure, shortened: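 Supernatant was mixed 1:1 with HEPES pH 7.4 caspase buffer (CHAPS, glycerol, EDTA, 10 mM DTT) holding 100 μM Ac-LEHD-pNA. Incubation was 90 min at 37 °C, read as absorbance at 400 nm, with activity normalised to BCA total protein.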

caspase-3 = assay: Caspase-3 activity assay; settings: CDDP 20 μM alone, 24 h

N#CC(C#N)=NNc1ccc(OC(F)(F)F)cc1 [FCCP, Carbonyl cyanide-p-trifluoromethoxyphenylhydrazone]
ΔΨm with positive control (LLC-PK1 cells [1]; FCCP 10 μM): depolarized ΔΨm

N.N.[Cl][Pt][Cl] [cisplatin, cis-Diamminedichloroplatinum (II), reference compound]
effect of cisplatin on O2•− generated in mitochondria (LLC-PK1 cells [2]): increased | effect of cisplatin on general ROS (LLC-PK1 cells [3]): increased | effect of cisplatin on caspase-9 activity (caspase-9): greatly elevated | effect of cisplatin on caspase-3 activity (caspase-3): greatly elevated | effect of cisplatin on ΔΨm (LLC-PK1 cells [1]; 6 h): not significantly affected | effect of cisplatin on ΔΨm (LLC-PK1 cells [1]; 24 h): substantial loss of the ΔΨm | effect of cisplatin on ΔΨm (LLC-PK1 cells [1]; 48 h): nearly complete gradient collapse

Reference: publication PMC8853703 (Chemical research in toxicology, 2021)
